From ChEMBL document CHEMBL1811907, “Chemical and biological evaluation of dipeptidyl boronic acid proteasome inhibitors for use in prodrugs and pro-soft drugs targeting solid tumors” (J Med Chem, 2011)

How the values were obtained:
Mus musculus = species on record: Mus musculus; assay: Inhibition of proteasome in mouse tumor cells relative to inhibition in blood cells; format: subcellular; conditions: concentration not given here
[1] = Cytotoxicity against human FSCLL cells after 24 hrs by MTT assay; format: cell-based
Outline: (§1)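 Cells seeded at 3.2 × 10⁴ per well, grown 24 h at 37 °C, 5% CO₂, then exposed to inhibitor dilutions 24 h. Inhibitor from 0.1 M ethanol stock, pre-equilibrated overnight in pH 2.0 or pH 7.6 buffer. MTT (5 mg/mL) added for 3 h; formazan dissolved overnight in acidic Triton/isopropanol; A570 read. Quadruplicates; variable-slope sigmoidal fit.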

HEK293 = assay: Ratio of IC50 for intracellular chymotrypsin-like activity of 20S proteasome in human HEK293 cells to IC50 for in vitro chymotrypsin-like activity of 20S proteasome; format: cell-based
[2] = Ratio of CC50 for human follicular small-cell lymphocytic leukemia cells to IC50 for chymotrypsin-like activity of 20S proteasome at pH 2.0
[3] = Inhibition of chymotrypsin-like activity of 20S proteasome using suc-LLVY-AMC as substrate preincubated for 10 mins before substrate addition at pH 7.6 by fluorescence assay
Outline: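 Inhibitor from 0.1 M ethanol stock diluted into pH 7.6 buffer (25 mM HEPES, 0.5 mM EDTA) and equilibrated overnight at room temperature (24 h per text). SDS-activated 20S proteasome preincubated 10 min with inhibitor before Suc-LLVY-AMC; fluorescence ex 360/em 460 nm after 30 min. Quadruplicates; variable-slope sigmoidal fit.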

[4] = Inhibition of chymotrypsin-like activity of 20S proteasome using suc-LLVY-AMC as substrate preincubated for 10 mins before substrate addition at pH 2.0 by fluorescence assay
Outline: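 Inhibitor from 0.1 M ethanol stock diluted into pH 2.0 buffer (0.148 M HCl, 0.052 M KCl) and equilibrated overnight at room temperature (24 h per text). 20S proteasome SDS-activated, preincubated 10 min with inhibitor; Suc-LLVY-AMC added; fluorescence (ex 360/em 460 nm) read after 30 min. Assay-well pH checked. Quadruplicates; variable-slope sigmoidal fit.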

[5] = Inhibition of intracellular chymotrypsin-like activity of 20S proteasome in human HEK293 cells after 24 hrs by fluorescence plate reader; format: cell-based; conditions: HEK293, 24 h
Outline: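 HEK 293 ZsGreen proteasome-sensor cells (stable ZsGreen–ornithine decarboxylase degron fusion, G418 maintenance) seeded 3.2 × 10⁴ per well, grown 24 h. Then 24 h with inhibitor at 37 °C, 5% CO₂. Cells lysed in HEPES/EDTA/5% Triton buffer for 1 h; fluorescence ex 485/em 535 nm. Quadruplicates; variable-slope sigmoidal fit.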

[6] = Ratio of CC50 for human follicular small-cell lymphocytic leukemia cells to IC50 for intracellular chymotrypsin-like activity of 20S proteasome in human HEK293 cells
[7] = Cytotoxicity against human HEK293 cells after 24 hrs by MTT assay; format: cell-based; outline: as §1

inhibition (Mus musculus): 44.8%
IC50 [3]: 14 nM
IC50 [4]: 10 nM
IC50 [5]: 27 nM
Structure (SMILES): CC(C)C[C@H](NC(=O)[C@H](Cc1ccccc1)NC(=O)c1cnccn1)B(O)O [BORTEZOMIB]
CC50 at 24 h [1]: 4 nM
Ratio IC50 (HEK293): 2.7
Ratio CC50/IC50 [2]: 0.4
Ratio CC50/IC50 [6]: 0.16
CC50 at 24 h [7]: 347 nM
